According to ChEMBL document CHEMBL4177582, “Modifications of flexible nonyl chain and nucleobase head group of (+)-erythro-9-(2's-hydroxy-3's-nonyl)adenine [(+)-EHNA] as adenosine deaminase inhibitors” (Bioorg Med Chem, 2017):

Legend:
[1] = Drug metabolism in mouse liver microsomes assessed as drug recovery pre-incubated at 37 degC for 5 mins measured after 30 mins in absence of NADPH by LC/MS/MS method; format: ADME, microsome; conditions: read-out: Drug recovery
[2] = Drug metabolism in human liver microsomes assessed as metabolic turnover rate per 0.125 mg/ml protein pre-incubated at 37 degC for 5 mins before NADPH addition and measured after 30 mins by LC/MS/MS method; format: ADME, microsome; conditions: 0.5 h
[3] = AUC (0 to t) in Wistar rat at 1 mg/kg, iv after 0.25 to 24 hrs by LC/MS/MS method; format: ADME, organism-based; set-up: dose 1 mg/kg, time 0.25-24 hr, route intravenous; conditions: in vivo
How it was run: (§1)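 Male Wistar rats were given a single intravenous dose. The vehicle was NMP 10%, PEG-300 15%, and 0.1M ammonium acetate buffer q.s. (pH 3). Plasma concentration–time profiles were used to derive AUC0-t, Vss, clearance (mL/min/kg) and t1/2.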

[4] = Half life in mouse liver microsomes pre-incubated at 37 degC for 5 mins before NADPH addition and measured after 30 mins by LC/MS/MS method; format: ADME, microsome
Adenosine deaminase = molecular target: T1, Adenosine deaminase (Bos taurus, UniProt P56658); experiment: Inhibition of bovine adenosine deaminase pre-incubated for 5 mins before adenosine addition; conditions: read-out: Ki
T1 sequence (P56658 whole entry): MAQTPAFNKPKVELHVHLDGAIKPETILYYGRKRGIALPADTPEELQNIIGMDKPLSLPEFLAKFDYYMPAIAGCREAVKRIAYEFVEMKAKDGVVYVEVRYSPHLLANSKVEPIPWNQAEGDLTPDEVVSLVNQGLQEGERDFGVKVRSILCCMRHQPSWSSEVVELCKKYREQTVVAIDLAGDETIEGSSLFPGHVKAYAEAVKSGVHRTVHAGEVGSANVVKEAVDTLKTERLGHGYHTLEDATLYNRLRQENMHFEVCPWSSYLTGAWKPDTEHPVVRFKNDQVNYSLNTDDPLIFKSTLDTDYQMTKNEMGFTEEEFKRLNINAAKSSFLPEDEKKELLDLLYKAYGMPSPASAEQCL

[5] = Half life in rat liver microsomes pre-incubated at 37 degC for 5 mins before NADPH addition and measured after 30 mins by LC/MS/MS method; format: ADME, microsome
[6] = Drug metabolism in rat liver microsomes assessed as drug recovery pre-incubated at 37 degC for 5 mins measured after 30 mins in absence of NADPH by LC/MS/MS method; format: ADME, microsome; conditions: read-out: Drug recovery
[7] = Drug metabolism in human liver microsomes assessed as drug recovery pre-incubated at 37 degC for 5 mins before NADPH addition and measured after 30 mins by LC/MS/MS method; format: ADME, microsome; conditions: read-out: Drug recovery
[8] = Drug metabolism in rat liver microsomes assessed as metabolic turnover rate per 0.125 mg/ml protein pre-incubated at 37 degC for 5 mins before NADPH addition and measured after 30 mins by LC/MS/MS method; format: ADME, microsome; conditions: 0.5 h
[9] = Half life in human liver microsomes pre-incubated at 37 degC for 5 mins before NADPH addition and measured after 30 mins by LC/MS/MS method; format: ADME, microsome
[10] = Clearance in Wistar rat at 1 mg/kg, iv after 0.25 to 24 hrs by LC/MS/MS method; format: ADME, organism-based; conditions: in vivo; how it was run: as §1
[11] = Drug metabolism in mouse liver microsomes assessed as drug recovery pre-incubated at 37 degC for 5 mins before NADPH addition and measured after 30 mins by LC/MS/MS method; format: ADME, microsome; conditions: read-out: Drug recovery
[12] = Drug metabolism in rat liver microsomes assessed as drug recovery pre-incubated at 37 degC for 5 mins before NADPH addition and measured after 30 mins by LC/MS/MS method; format: ADME, microsome; conditions: read-out: Drug recovery
[13] = Half life in Wistar rat at 1 mg/kg, iv after 0.25 to 24 hrs by LC/MS/MS method; format: ADME, organism-based; conditions: in vivo; how it was run: as §1
[14] = Drug metabolism in mouse liver microsomes assessed as metabolic turnover rate per 0.125 mg/ml protein pre-incubated at 37 degC for 5 mins before NADPH addition and measured after 30 mins by LC/MS/MS method; format: ADME, microsome; conditions: 0.5 h
[15] = Drug metabolism in human liver microsomes assessed as drug recovery pre-incubated at 37 degC for 5 mins measured after 30 mins in absence of NADPH by LC/MS/MS method; format: ADME, microsome; conditions: read-out: Drug recovery
[16] = Volume of distribution at steady state in Wistar rat at 1 mg/kg, iv after 0.25 to 24 hrs by LC/MS/MS method; format: ADME, organism-based; conditions: in vivo, read-out: Vdss; how it was run: as §1
Rattus norvegicus [17] = experiment: Clearance in Wistar rat at 1 mg/kg, iv after 1 hr by LC/MS/MS method; format: ADME, organism-based; conditions: in vivo, BLD = below limit of detection; how it was run: as §1
Rattus norvegicus [18] = experiment: Plasma concentration in Wistar rat at 1 mg/kg, iv after 1 hr by LC/MS/MS method; format: ADME, organism-based; conditions: in vivo, BLD = below limit of detection; how it was run: as §1

Row | remaining at 0.5 h [1] [%] | Drug metabolism [2] [nmol/min/mg] | AUC(0-t) [3] [nM·h] | half-life [4] [min] | Ki (Adenosine deaminase) [nM] | half-life [5] [min] | remaining at 0.5 h [6] [%] | remaining at 0.5 h [7] [%] | Drug metabolism [8] [nmol/min/mg] | half-life [9] [min] | clearance [10] [L/h/kg] | remaining at 0.5 h [11] [%] | remaining at 0.5 h [12] [%] | half-life [13] [min] | Drug metabolism [14] [nmol/min/mg] | remaining at 0.5 h [15] [%] | Vd [16] [L/kg] | CL (Rattus norvegicus [17]) | Cp (Rattus norvegicus [18]) | SMILES
1 | 93 | 0.06 | 1420 | > 30 | 5.9 | > 30 | 92 | 79 | 0.04 | > 30 | 2 | 89 | 87 | 56.4 | 0.04 | 94 | 2 |  |  | C[C@H](O)[C@@H](CCc1cccc(C(F)(F)F)c1)n1cnc(C(N)=O)c1
2 |  |  | 350 |  | 2.2 |  |  |  |  |  |  |  |  |  |  |  |  | Bld | Bld | CCCCCC[C@H]([C@H](C)O)n1cnc2c(N)ncnc21 [(+)-EHNA]
